Results from ChEMBL document CHEMBL1148755, “Structural analogues of smoothened intracellular loops as potent inhibitors of Hedgehog pathway and cancer cell growth” (J Med Chem, 2007).
Calls of active or inactive are those of the source. No cut-off for these calls is given here. Square brackets hold non-standard residues; d marks the D form. Peptide text beside a SMILES is read from it. * marks the point of attachment. Bpa = N[C@@H](Cc1ccc(C(=O)c2ccccc2)cc1)C(=O)O; Palmitoyl = CCCCCCCCCCCCCCCC(=O)*

System: MCF7
Experiment: Growth inhibition of breast cancer MCF7 cells after 48 hrs by MTT assay
Format: functional, cell-based
Conditions: Homo sapiens
Procedure, shortened: (§1)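 Cells seeded at 200-400 per well in DMEM with 10% FBS and left to attach for 24 h. The next day, inhibitor in medium at 2× was added in an equal volume, and cells were incubated 48 h in a CO2 incubator. Reference plates were read at time of addition for T0 density. MTT staining was read as absorbance at 544 nm and compared with untreated control cells.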

| Compound | Activity |
| --- | --- |
| CCCCCCCCCCCCCCCC(=O)N[C@@H](CC(C)C)C(=O)N[C@H](C(=O)N[C@@H](Cc1ccc(O)cc1)C(=O)N[C@@H](C)C(=O)N[C@@H](Cc1c[nH]c2ccccc12)C(=O)N[C@@H](Cc1cnc[nH]1)C(=O)N[C@H](C(=O)N[C@@H](CO)C(=O)N[C@@H](Cc1ccccc1)C(=O)N[C@@H](CCCCN)C(=O)N[C@@H](C)C(=O)N[C@@H](CC(C)C)C(=O)NCC(=O)N[C@H](C(=O)N[C@H](C(=O)N[C@@H](Cc1ccc(O)cc1)C(=O)N[C@@H](CCC(N)=O)C(=O)N1CCC[C@H]1C(=O)N[C@@H](CC(C)C)C(=O)N[C@@H](CO)C(=O)NCC(=O)N[C@@H](CCCCN)C(=O)N[C@@H](Cc1ccc(O)cc1)C(=O)N[C@@H](CO)C(=O)N[C@@H](Cc1ccc(O)cc1)C(=O)O)[C@@H](C)O)[C@@H](C)O)[C@@H](C)O)[C@@H](C)O (Palmitoyl-LTYAWHTSFKALGTTYQPLSGKYSY-OH) | Active |
| CCCCCCCCCCCCCCCC(=O)N[C@@H](CCCNC(=N)N)C(=O)NCC(=O)N[C@H](C(=O)N[C@@H](CCSC)C(=O)N[C@H](C(=O)N[C@@H](CC(C)C)C(=O)N[C@@H](Cc1ccccc1)C(=O)N[C@@H](CO)C(=O)N[C@H](C(=O)N[C@@H](CCCCN)C(=O)N[C@@H](CO)C(=O)N[C@@H](CC(N)=O)C(=O)N[C@@H](Cc1c[nH]cn1)C(=O)N1CCC[C@H]1C(=O)NCC(=O)N[C@@H](CC(C)C)C(=O)N[C@@H](CC(C)C)C(=O)N[C@@H](CO)C(=O)N[C@@H](CCC(=O)O)C(=O)N[C@@H](CCCCN)C(=O)N[C@@H](C)C(=O)N[C@@H](C)C(=O)N[C@@H](CO)C(=O)N[C@@H](CCCCN)C(=O)N[C@H](C(=O)N[C@@H](CC(N)=O)C(=O)N[C@@H](CCC(=O)O)C(=O)N[C@H](C(=O)N[C@@H](CCSC)C(=O)N[C@@H](CC(C)C)C(=O)O)[C@@H](C)O)[C@@H](C)CC)[C@@H](C)CC)[C@@H](C)O)C(C)C (Palmitoyl-RGVMTLFSIKSNHPGLLSEKAASKINETML-OH) | Active |
| CCCCCCCCCCCCCCCC(=O)N[C@H](C(=O)N[C@@H](Cc1ccccc1)C(=O)N[C@H](C(=O)N[C@@H](C)C(=O)N[C@@H](CC(=O)O)C(=O)N[C@@H](Cc1c[nH]c2ccccc12)C(=O)N[C@@H](CCCNC(=N)N)C(=O)N[C@@H](CC(N)=O)C(=O)N[C@@H](CO)C(=O)N[C@@H](CC(N)=O)C(=O)N[C@@H](CCCNC(=N)N)C(=O)N[C@@H](Cc1ccc(O)cc1)C(=O)O)C(C)C)[C@@H](C)O (Palmitoyl-TFVADWRNSNRY-OH) | Active |

System: SK-MEL-2
Experiment: Growth inhibition of SK-Mel2 melanoma cells after 48 hrs by MTT assay
Format: functional, cell-based, Homo sapiens
Conditions: Homo sapiens, SK-MEL-2, 48 h
Procedure, shortened: as §1

| IC50 [nM] | Compound |
| --- | --- |
| 1400 | CCCCCCCCCCCCCCCC(=O)N[C@@H](CC(C)C)C(=O)N[C@H](C(=O)N[C@@H](Cc1ccc(O)cc1)C(=O)N[C@@H](C)C(=O)N[C@@H](Cc1c[nH]c2ccccc12)C(=O)N[C@@H](Cc1cnc[nH]1)C(=O)N[C@H](C(=O)N[C@@H](CO)C(=O)N[C@@H](Cc1ccccc1)C(=O)N[C@@H](CCCCN)C(=O)N[C@@H](C)C(=O)N[C@@H](CC(C)C)C(=O)NCC(=O)N[C@H](C(=O)N[C@H](C(=O)N[C@@H](Cc1ccc(O)cc1)C(=O)N[C@@H](CCC(N)=O)C(=O)N1CCC[C@H]1C(=O)N[C@@H](CC(C)C)C(=O)N[C@@H](CO)C(=O)NCC(=O)O)[C@@H](C)O)[C@@H](C)O)[C@@H](C)O)[C@@H](C)O (Palmitoyl-LTYAWHTSFKALGTTYQPLSG-OH) |
| 450 | CCCCCCCCCCCCCCCC(=O)N[C@@H](CC(C)C)C(=O)N[C@H](C(=O)N[C@@H](Cc1ccc(O)cc1)C(=O)N[C@@H](C)C(=O)N[C@@H](Cc1c[nH]c2ccccc12)C(=O)N[C@@H](Cc1cnc[nH]1)C(=O)N[C@H](C(=O)N[C@@H](CO)C(=O)N[C@@H](Cc1ccccc1)C(=O)N[C@@H](CCCCN)C(=O)N[C@@H](C)C(=O)N[C@@H](CC(C)C)C(=O)NCC(=O)N[C@H](C(=O)N[C@H](C(=O)N[C@@H](Cc1ccc(O)cc1)C(=O)N[C@@H](CCC(N)=O)C(=O)N1CCC[C@H]1C(=O)N[C@@H](CC(C)C)C(=O)N[C@@H](CO)C(=O)NCC(=O)N[C@@H](CCCCN)C(=O)N[C@H](C(=O)N[C@@H](CO)C(=O)N[C@@H](Cc1ccc(O)cc1)C(=O)O)[C@@H](C)O)[C@@H](C)O)[C@@H](C)O)[C@@H](C)O)[C@@H](C)O (Palmitoyl-LTYAWHTSFKALGTTYQPLSGKTSY-OH) |
| 50 | CCCCCCCCCCCCCCCC(=O)NCCCC[C@H](NC(=O)[C@H](Cc1ccc(O)cc1)NC(=O)[C@H](CO)NC(=O)[C@@H](NC(=O)[C@H](CCCCN)NC(=O)CNC(=O)[C@H](CO)NC(=O)[C@H](CC(C)C)NC(=O)[C@@H]1CCCN1C(=O)[C@H](CCC(N)=O)NC(=O)[C@H](Cc1ccc(O)cc1)NC(=O)[C@@H](NC(=O)[C@@H](NC(=O)CNC(=O)[C@H](CC(C)C)NC(=O)[C@H](C)NC(=O)[C@H](CCCCN)NC(=O)[C@H](Cc1ccccc1)NC(=O)[C@H](CO)NC(=O)[C@@H](NC(=O)[C@H](Cc1cnc[nH]1)NC(=O)[C@H](Cc1c[nH]c2ccccc12)NC(=O)[C@H](C)NC(=O)[C@H](Cc1ccc(O)cc1)NC(=O)[C@@H](NC(=O)[C@H](CC(C)C)NC(=O)CCCCCCCCCCCCCCC)[C@@H](C)O)[C@@H](C)O)[C@@H](C)O)[C@@H](C)O)[C@@H](C)O)C(=O)O (Palmitoyl-LTYAWHTSFKALGTTYQPLSGKTSYK(Palmitoyl)-OH) |
| 450 | CCCCCCCCCCCCCCCC(=O)N[C@@H](CC(C)C)C(=O)N[C@H](C(=O)N[C@@H](Cc1ccc(O)cc1)C(=O)N[C@@H](C)C(=O)N[C@@H](Cc1c[nH]c2ccccc12)C(=O)N[C@@H](Cc1cnc[nH]1)C(=O)N[C@H](C(=O)N[C@@H](CO)C(=O)N[C@@H](Cc1ccccc1)C(=O)N[C@@H](CCCCN)C(=O)N[C@@H](C)C(=O)N[C@@H](CC(C)C)C(=O)NCC(=O)N[C@H](C(=O)N[C@H](C(=O)N[C@@H](Cc1ccc(O)cc1)C(=O)N[C@@H](CCC(N)=O)C(=O)N1CCC[C@H]1C(=O)N[C@@H](CC(C)C)C(=O)N[C@@H](CO)C(=O)NCC(=O)N[C@@H](CCCCN)C(=O)N[C@@H](Cc1ccc(O)cc1)C(=O)N[C@@H](CO)C(=O)N[C@@H](Cc1ccc(O)cc1)C(=O)O)[C@@H](C)O)[C@@H](C)O)[C@@H](C)O)[C@@H](C)O (Palmitoyl-LTYAWHTSFKALGTTYQPLSGKYSY-OH) |
| 950 | CCCCCCCCCCCCCCCC(=O)N[C@@H](CCCNC(=N)N)C(=O)NCC(=O)N[C@H](C(=O)N[C@@H](CCSC)C(=O)N[C@H](C(=O)N[C@@H](CC(C)C)C(=O)N[C@@H](Cc1ccccc1)C(=O)N[C@@H](CO)C(=O)N[C@H](C(=O)N[C@@H](CCCCN)C(=O)N[C@@H](CO)C(=O)N[C@@H](CC(N)=O)C(=O)N[C@@H](Cc1c[nH]cn1)C(=O)O)[C@@H](C)CC)[C@@H](C)O)C(C)C (Palmitoyl-RGVMTLFSIKSNH-OH) |
| 500 | CCCCCCCCCCCCCCCC(=O)N[C@@H](CCCNC(=N)N)C(=O)NCC(=O)N[C@H](C(=O)N[C@@H](CCSC)C(=O)N[C@H](C(=O)N[C@@H](CC(C)C)C(=O)N[C@@H](Cc1ccccc1)C(=O)N[C@@H](CO)C(=O)N[C@H](C(=O)N[C@@H](CCCCN)C(=O)N[C@@H](CO)C(=O)N[C@@H](CC(N)=O)C(=O)N[C@@H](Cc1c[nH]cn1)C(=O)N1CCC[C@H]1C(=O)NCC(=O)N[C@@H](CC(C)C)C(=O)N[C@@H](CC(C)C)C(=O)N[C@@H](CO)C(=O)O)[C@@H](C)CC)[C@@H](C)O)C(C)C (Palmitoyl-RGVMTLFSIKSNHPGLLS-OH) |
| 500 | CCCCCCCCCCCCCCCC(=O)N[C@@H](CCCNC(=N)N)C(=O)NCC(=O)N[C@H](C(=O)N[C@@H](CCSC)C(=O)N[C@H](C(=O)N[C@@H](CC(C)C)C(=O)N[C@@H](Cc1ccccc1)C(=O)N[C@@H](CO)C(=O)N[C@H](C(=O)N[C@@H](CCCCN)C(=O)N[C@@H](CO)C(=O)N[C@@H](CC(N)=O)C(=O)N[C@@H](Cc1c[nH]cn1)C(=O)N1CCC[C@H]1C(=O)NCC(=O)N[C@@H](CC(C)C)C(=O)N[C@@H](CC(C)C)C(=O)N[C@@H](CO)C(=O)N[C@@H](CCC(=O)O)C(=O)N[C@@H](CCCCN)C(=O)N[C@@H](C)C(=O)O)[C@@H](C)CC)[C@@H](C)O)C(C)C (Palmitoyl-RGVMTLFSIKSNHPGLLSEKA-OH) |
| 640 | CCCCCCCCCCCCCCCC(=O)N[C@@H](CCCNC(=N)N)C(=O)NCC(=O)N[C@H](C(=O)N[C@@H](CCSC)C(=O)N[C@H](C(=O)N[C@@H](CC(C)C)C(=O)N[C@@H](Cc1ccccc1)C(=O)N[C@@H](CO)C(=O)N[C@H](C(=O)N[C@@H](CCCCN)C(=O)N[C@@H](CO)C(=O)N[C@@H](CC(N)=O)C(=O)N[C@@H](Cc1c[nH]cn1)C(=O)N1CCC[C@H]1C(=O)NCC(=O)N[C@@H](CC(C)C)C(=O)N[C@@H](CC(C)C)C(=O)N[C@@H](CO)C(=O)N[C@@H](CCC(=O)O)C(=O)N[C@@H](CCCCN)C(=O)N[C@@H](C)C(=O)N[C@@H](C)C(=O)N[C@@H](CO)C(=O)N[C@@H](CCCCN)C(=O)N[C@H](C(=O)N[C@@H](CC(N)=O)C(=O)N[C@@H](CCC(=O)O)C(=O)N[C@H](C(=O)N[C@@H](CCSC)C(=O)N[C@@H](CC(C)C)C(=O)O)[C@@H](C)O)[C@@H](C)CC)[C@@H](C)CC)[C@@H](C)O)C(C)C (Palmitoyl-RGVMTLFSIKSNHPGLLSEKAASKINETML-OH) |
| 700 | CCCCCCCCCCCCCCCC(=O)N[C@H](C(=O)N[C@@H](Cc1ccc(O)cc1)C(=O)N[C@@H](C)C(=O)N[C@@H](Cc1c[nH]c2ccccc12)C(=O)N[C@@H](Cc1cnc[nH]1)C(=O)N[C@H](C(=O)N[C@@H](CO)C(=O)N[C@@H](Cc1ccccc1)C(=O)N[C@@H](CCCCN)C(=O)N[C@@H](C)C(=O)N[C@@H](CC(C)C)C(=O)O)[C@@H](C)O)[C@@H](C)O (Palmitoyl-TYAWHTSFKAL-OH) |
| 1330 | CCCCCCCCCCCCCCCC(=O)NCCCC[C@H](NC(=O)[C@H](CCCNC(=N)N)NC(=O)[C@H](CC(C)C)NC(=O)[C@H](CCSC)NC(=O)[C@@H](NC(=O)[C@H](CCC(=O)O)NC(=O)[C@H](CC(N)=O)NC(=O)[C@@H](NC(=O)[C@H](CCCCN)NC(=O)[C@H](CO)NC(=O)[C@H](C)NC(=O)[C@H](C)NC(=O)[C@H](CCCCN)NC(=O)[C@H](CCC(=O)O)NC(=O)[C@H](CO)NC(=O)[C@H](CC(C)C)NC(=O)[C@H](CC(C)C)NC(C)=O)[C@@H](C)CC)[C@@H](C)O)C(=O)O (stereo in doubt; form 2) |
| > 10000 | Ac-LTYAWHTSFKAL-OH |
| 2800 | Ac-TYAWHTSFKA-OH |
| > 5000 | H-VWFVVLTYAWHTSFKAL-OH |
| > 5000 | H-WFVVLTYAWHTSFKAL-OH |

| Compound | IC50 [nM] |
| --- | --- |
| CCCCCCCCCCCCCCCC(=O)N[C@@H](CC(C)C)C(=O)N[C@H](C(=O)N[C@@H](Cc1ccc(O)cc1)C(=O)N[C@@H](C)C(=O)N[C@@H](Cc1ccc(C(=O)c2ccccc2)cc1)C(=O)N[C@@H](Cc1cnc[nH]1)C(=O)N[C@H](C(=O)N[C@@H](CO)C(=O)N[C@@H](Cc1ccccc1)C(=O)N[C@@H](CCCCN)C(=O)N[C@@H](C)C(=O)N[C@@H](CC(C)C)C(=O)O)[C@@H](C)O)[C@@H](C)O (Palmitoyl-LTYA[Bpa]HTSFKAL-OH) | 100 |

Same assay, conditions: sk-mel-2

| IC50 [nM] | Compound |
| --- | --- |
| 800 | CCCCCCCCCCCCCCCC(=O)NCCCC[C@H](NC(=O)[C@H](CCCNC(=N)N)NC(=O)[C@H](CC(C)C)NC(=O)[C@H](CCSC)NC(=O)[C@@H](NC(=O)[C@H](CCC(=O)O)NC(=O)[C@H](CC(N)=O)NC(=O)[C@@H](NC(=O)[C@H](CCCCN)NC(=O)[C@H](CO)NC(=O)[C@H](C)NC(=O)[C@H](C)NC(=O)[C@H](CCCCN)NC(=O)[C@H](CCC(=O)O)NC(=O)[C@H](CO)NC(=O)[C@H](CC(C)C)NC(=O)[C@H](CC(C)C)NC(C)=O)[C@@H](C)CC)[C@@H](C)O)C(=O)O (stereo in doubt; form 1) |
